Published values pooled from the literature.
KIT T670I/V559D: Mast/stem cell growth factor receptor Kit (KIT, Homo sapiens, UniProt P10721, T670I/V559D)
KIT L576P: Mast/stem cell growth factor receptor Kit (KIT, Homo sapiens, UniProt P10721, L576P)
KIT V559D/V654A: Mast/stem cell growth factor receptor Kit (KIT, Homo sapiens, UniProt P10721, V559D/V654A)
KIT: Mast/stem cell growth factor receptor Kit (KIT, Homo sapiens, UniProt P10721)
KIT A829P: Mast/stem cell growth factor receptor Kit (KIT, Homo sapiens, UniProt P10721, A829P)
KIT D816V: Mast/stem cell growth factor receptor Kit (KIT, Homo sapiens, UniProt P10721, D816V)
KIT D816H: Mast/stem cell growth factor receptor Kit (KIT, Homo sapiens, UniProt P10721, D816H)

The remaining binding of CCN1CCN(Cc2ccc(C(=O)Nc3ccc(C)c(Oc4ccc5c(c4)CC(=O)N5)c3)cc2C(F)(F)F)CC1 is reported as 58% (KIT T670I/V559D; binding, competition with immobilised ligand; 1 µM).
Cc1nc(C2CCN(C(=O)c3ccc(OC(F)(F)F)cc3N)CC2)c2ncc(N3CCN(C)CC3)cc2n1 gave a remaining binding of 87% (KIT L576P; cell-free assay, competition with immobilised ligand; 1 µM).
The remaining binding of c1cncc(-c2cccc(Nc3nccc(NC4CCCCC4)n3)c2)c1 is reported as 43% (KIT V559D/V654A; binding, competition with immobilised ligand; 10 µM).
With COc1ccnn2ncc(-c3ccnc(N(C)C)n3)c12 the remaining binding was 100% (KIT; binding; 1 µM).
The remaining binding of CNC(=O)[C@@H]1CC[C@@H](n2c(-c3ccc4cnccc4c3)nc3ccc(C(=O)NCc4cccc(C(N)=O)c4)cc32)C1 is reported as 99% (KIT L576P; binding, competition with immobilised ligand; 1 µM).
With Cc1cnn2ncc(-c3ccnc(N(C)C)n3)c2c1 the remaining binding was 100% (KIT; binding; 1 µM).
With O=C(NCC1CCOCC1)c1n[nH]cc1NC(=O)c1c(F)cccc1F the remaining binding was 84% (KIT A829P; binding, competition with immobilised ligand; 1 µM).
With O=C(c1ccc(Nc2ncc(Cl)c(-c3ccc(Cl)s3)n2)cc1)N1CCC(N2CCCC2)CC1 the remaining binding was 1.4% (KIT L576P; binding, competition with immobilised ligand; 1 µM).
COc1cnc(Nc2cccc(S(N)(=O)=O)c2)nc1N1CCN(c2ccccc2)C(=O)C1 gave a remaining binding of 98% (KIT; binding, competition with immobilised ligand; 1 µM).
C[C@@H]1CCN(c2nccc(-c3cnn4ncccc34)n2)C1 gave a remaining binding of 85% (KIT A829P; binding; 1 µM).
The remaining binding of C[C@@]1(Cc2ccc(C#N)cc2)C(=O)N(c2cc(Cl)cc(Cl)c2)c2ncc(C(=O)NC3(c4nc(C5CCC5)no4)CC3)n21 is reported as 100% (KIT D816V; cell-free assay, competition with immobilised ligand; 1 µM).
CN(C)c1nccc(-c2cnc3ncccn23)n1 gave a remaining binding of 54% (KIT A829P; binding; 1 µM).
The remaining binding of C[C@@H]1CN(c2cc(-c3n[nH]c4ccc(OC5(C)CC5)cc34)ncn2)C[C@H](C)O1 is reported as 95% (KIT T670I/V559D; cell-free assay, competition with immobilised ligand; 0.1 µM).
With CN(c1nccc(-c2cnn3ncccc23)n1)C1CC1 the remaining binding was 83% (KIT D816H; binding; 1 µM).
Cc1c(C(=O)O)cc(-c2ccc(C3CCNCC3)cc2)c2ccc(-c3ccc(C(F)(F)F)cc3)cc12 gave a remaining binding of 100% (KIT D816H; binding, competition with immobilised ligand; 1 µM).
For N[C@@H]1CCN(c2nccc(-c3cnn4ncccc34)n2)C1, the remaining binding was 100% (KIT A829P; binding; 1 µM).
The remaining binding of O=S(=O)(NC1CCC(c2cc(F)ccc2F)(S(=O)(=O)c2ccc(Cl)cc2)CC1)C(F)(F)F (stereo not shown) is reported as 100% (KIT L576P; cell-free assay, competition with immobilised ligand; 1 µM).
c1cnn2ncc(-c3ccnc(N4CCC45COC5)n3)c2c1 gave a remaining binding of 100% (KIT V559D/V654A; binding; 1 µM).
The remaining binding of O=C(c1ccc(Nc2ncc(Cl)c(-c3cc4ccccc4s3)n2)cc1)N1CCC(N2CCCC2)CC1 is reported as 19% (KIT A829P; binding, competition with immobilised ligand; 1 µM).
The remaining binding of Cc1cc(-n2nc(Cc3cc(F)cc(C(F)(F)F)c3)nc2C)ccc1C(N)=O is reported as 100% (KIT A829P; cell-free assay, competition with immobilised ligand; 1 µM).
For O=C(NCCCN1CCOCC1)c1ccc(Nc2ncc(Cl)c(-c3ccc(Cl)s3)n2)cc1, the remaining binding was 26% (KIT D816V; binding, competition with immobilised ligand; 1 µM).
The remaining binding of CC1=C(C#N)[C@@H](c2ccc3[nH]nc(C)c3c2)C(C#N)=C(c2ccc(Cl)cc2)N1 is reported as 84.3% (KIT D816H; cell-free assay, competition with immobilised ligand; 1 µM).
